From ChEMBL document CHEMBL3112528 (ACS Med Chem Lett, 2014)
Values belong to the compound of their own block, whether it stands above or below them.

What was measured:
[1] = Half life in dog at 0.2 mg/kg, iv; format: ADME, organism-based, Canis lupus familiaris; set-up: dose 0.2 mg/kg, route intravenous; details: in vivo
[2] = Clearance in dog at 0.2 mg/kg, iv; format: ADME, organism-based, Canis lupus familiaris; set-up: dose 0.2 mg/kg, route intravenous; details: in vivo
[3] = Volume of distribution at steady state in dog at 0.2 mg/kg, iv; format: ADME, organism-based, Canis lupus familiaris; set-up: dose 0.2 mg/kg, route intravenous; details: in vivo, read-out: Vdss
[4] = Oral bioavailability in dog at 1 mg/kg; format: ADME, organism-based, Canis lupus familiaris; details: in vivo
[5] = Oral bioavailability in rat at 1 mg/kg; format: ADME, organism-based; details: in vivo
Summary of the method: (§1)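 Rats (n = 3) given 0.5 mg/kg intravenously and 1.0 mg/kg orally; values reported as mean ± spread over 3 animals.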

[6] = Clearance in dog at 0.2 mg/kg, iv and 1 mg/kg, po; format: ADME, organism-based, Canis lupus familiaris; details: in vivo
[7] = Volume of distribution at steady state in rat at 0.5 mg/kg, iv and 1 mg/kg, po; format: ADME, organism-based; details: in vivo, read-out: Vdss; summary of the method: as §1
[8] = Volume of distribution at steady state in dog at 0.2 mg/kg, iv and 1 mg/kg, po; format: ADME, organism-based, Canis lupus familiaris; details: in vivo, read-out: Vdss
[9] = Half life in rat at 0.5 mg/kg, iv and 1 mg/kg, po; format: ADME, organism-based; details: in vivo; summary of the method: as §1
[10] = Clearance in rat at 0.5 mg/kg, iv and 1 mg/kg, po; format: ADME, organism-based; details: in vivo; summary of the method: as §1
[11] = Half life in dog at 0.2 mg/kg, iv and 1 mg/kg, po; format: ADME, organism-based, Canis lupus familiaris; details: in vivo

half-life [1]: 66 min | clearance [2]: 14 mL/min/kg | Vd [3]: 0.65 L/kg
Structure (SMILES): CCS(=O)(=O)c1ccccc1[C@H]1[C@@H](C(=O)O)CCN1C(=O)[C@H](Nc1ccc2c(N)nccc2c1)c1ccc(F)c(OC)c1

bioavailability [4]: 3.5% | bioavailability [5]: < 1%
Structure (SMILES): CCOc1cc([C@@H](Nc2ccc3c(N)nccc3c2)C(=O)NS(=O)(=O)c2ccccc2)ccc1OC(C)C

clearance [6]: 41 mL/min/kg | Vd [7]: 5.6 L/kg | Vd [8]: 4.2 L/kg | half-life [9]: 294 min | clearance [10]: 26 mL/min/kg | bioavailability [4]: 45% | bioavailability [5]: 7.9% | half-life [11]: 132 min
Structure (SMILES): CCOc1ccc(F)c([C@@H](Nc2ccc3c(N)nccc3c2)C(=O)N2CCC[C@@H]2c2cc(NC(=O)OC)ccc2S(=O)(=O)C(C)C)c1

bioavailability [4]: 45% | bioavailability [5]: 31%
Structure (SMILES): CCOc1cc([C@@H](Nc2ccc3c(N)nccc3c2)C(=O)NCc2ccccc2)ccc1OC(C)C
